The text below walks through data of ChEMBL document CHEMBL2034918, “Synthesis and cytotoxic activity of new acridine-thiazolidine derivatives” (Bioorg Med Chem, 2012).

The source made the active and inactive calls. The calls are words filed in the database; no cut-off is given here.

For data set [1], the system named is V79. Description: Cytotoxicity against chinese hamster V79 cells after 72 hrs by MTT assay. The format is cell-based. The note with it: Cricetulus griseus, V79, 72 h. The method in brief:
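V79 Chinese hamster lung fibroblasts grown in MEM with Earle's salts, 10% foetal bovine serum, 2 mM glutamine, penicillin/streptomycin, 37 °C, 5% CO₂. Seeded at 0.7 × 10⁵ cells/well. Compounds in DMSO added at 0.048–25 µg/mL after 24 h and left 72 h. MTT 0.5 mg/mL for 3 h, formazan in DMSO read at 595 nm. IC50 by nonlinear regression, two experiments in duplicate.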

A further data set concerns PBMC. Description: Cytotoxicity against human PBMC after 72 hrs by alamar blue assay. The format is cell-based. The method in brief: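 PBMC isolated from heparinised blood of healthy non-smoking donors by Ficoll-Hypaque density gradient. Cultured in RPMI-1640 with 20% FBS, glutamine, antibiotics and 2% phytohaemagglutinin at 37 °C, 5% CO₂. Plated at 3 × 10⁵ cells/mL; compounds in DMSO added at 0.048–25 µg/mL after 24 h, 72 h exposure. Alamar blue (resazurin) added 24 h before the end; absorbance read at 570 and 595 nm. IC50 by nonlinear regression.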

A further data set deals with SF-295. Description: Antiproliferative activity against human SF295 cells after 72 hrs by MTT assay. The format is functional, cell-based. Particulars: SF-295, 72 h. The method in brief:
(§1)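 Cancer lines kept in RPMI-1640 with 10% foetal bovine serum, 2 mM glutamine, penicillin/streptomycin, 37 °C, 5% CO₂. Seeded at 0.7 × 10⁵ cells/well (adherent) or 0.3 × 10⁶ cells/mL (suspension). After 24 h, compounds in DMSO added at 0.048–25 µg/mL for 72 h. Medium then replaced with 0.5 mg/mL MTT for 3 h. Formazan dissolved in DMSO, absorbance read at 595 nm.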

A further data set has as its system HL-60. The data set can be described thus: Antiproliferative activity against human HL60 cells after 72 hrs by MTT assay. Particulars: HL-60, 72 h. In kind it is functional, cell-based. Summed up:
as §1

The test system of data set [2] is PC-3. The data set can be described thus: Antiproliferative activity against human PC3 cells after 72 hrs by MTT assay. In kind it is functional, cell-based. Particulars: PC-3, 72 h. Summed up:
as §1

For the next data set, the system named is SW-620. Description: Antiproliferative activity against human SW620 cells after 72 hrs by MTT assay. In kind it is functional, cell-based. The note with it: SW-620, 72 h. The method in brief: as §1
A further data set has as its system K562. The data set can be described thus: Antiproliferative activity against human K562 cells after 72 hrs by MTT assay. In kind it is functional, cell-based. Particulars: K562, 72 h. Summed up:
as §1

Data set [3] has as its system V79. The data set can be described thus: Selectivity ratio of IC50 for chinese hamster V79 cells to IC50 for human SF295 cells.
The test system of a further data set is CCRF-CEM. The data set can be described thus: Antiproliferative activity against human CEM cells after 72 hrs by MTT assay. In kind it is functional, cell-based. The method in brief:
as §1

In another data set the test system is HCT-8. Description: Antiproliferative activity against human HCT8 cells after 72 hrs by MTT assay. The format is functional, cell-based. Particulars: HCT-8, 72 h. Summed up: as §1
Another data set relates to COLO 205. Description: Antiproliferative activity against human COLO205 cells after 72 hrs by MTT assay. In kind it is functional, cell-based. Particulars: COLO 205, 72 h. Summed up: as §1
Data set [4] is described as follows: Haemolysis in mouse erythrocytes at 200 ug/mL after 30 mins by spectrophotometry. In kind it is ADME, cell-based. Particulars: erythrocyte, 0.5 h. The method in brief:
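Mouse erythrocytes used as a 2% suspension in 0.85% NaCl with 10 mM CaCl₂. Compounds tested across 1.5–200 µg/mL with 1% Triton X-100 as positive control. Incubated 30 min at room temperature, then centrifuged. Released haemoglobin in the supernatant measured at 540 nm.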

A further data set concerns OVCAR-8. The data set can be described thus: Antiproliferative activity against human OVCAR8 cells after 72 hrs by MTT assay. The format is functional, cell-based. Particulars: OVCAR-8, 72 h. Summed up:
as §1

For another data set, the system named is UACC-62. The data set can be described thus: Antiproliferative activity against human UACC62 cells after 72 hrs by MTT assay. In kind it is functional, cell-based. Particulars: UACC-62, 72 h. The method in brief:
as §1

The subject of a further data set is MDA-MB-435. Description: Antiproliferative activity against human MDA-MB-435 cells after 72 hrs by MTT assay. In kind it is functional, cell-based. The note with it: MDA-MB-435, 72 h. The method in brief: as §1
Data set [5] relates to Nucleic Acid. Description: Binding affinity to calf thymus dsDNA in biosensor assessed as oxidation of exposed bases at 10^-4 M by differential pulse voltametry. The format is nucleic-acid assay. Particulars: Bos taurus. Summed up:
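Glassy carbon electrode polished with alumina, then pretreated by five cyclic scans 0 to +1.4 V in acetate buffer pH 4.5. Electrode coated with a dsDNA gel layer, then 20 µL of 10⁻⁴ M ethanolic compound added with drying. DPV in acetate buffer from 0 to 1.4 V: pulse amplitude 50 mV, pulse width 70 ms, step 2 mV, scan rate 5 mV/s, 25 °C. An untreated dsDNA electrode served as blank.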

For data set [6], the system named is Nucleic Acid. Description: Binding affinity to calf thymus ssDNA in solution assessed as oxidation of exposed bases at 10^-4 M by differential pulse voltametry. In kind it is nucleic-acid assay. Particulars: Bos taurus. The method in brief:
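ssDNA made by dissolving dsDNA (3.0 mg/mL) in 1 M HCl with heating for 1 h. Compound was incorporated into a carbon paste electrode; blank paste contained ethanol only. DPV at pH 4.5 in ssDNA solution (1.0 × 10⁻⁴ M): equilibration 5 s, step 2 mV, pulse amplitude 50 mV, scan rate 5 mV/s.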

A further data set deals with HCT-15. Description: Antiproliferative activity against human HCT15 cells after 72 hrs by MTT assay. In kind it is functional, cell-based. The note with it: HCT-15, 72 h. The method in brief:
as §1

Data set [7] concerns PC-3. Description: Cytotoxicity against human PC3 cells after 24 hrs by MTT assay. The format is functional, cell-based. The note with it: PC-3, 24 h.
The test system of a further data set is LNCaP. The data set can be described thus: Cytotoxicity against human LNCAP cells after 24 hrs by MTT assay. In kind it is functional, cell-based.
The test system of the next data set is DU-145. The data set can be described thus: Antiproliferative activity against human DU145 cells after 72 hrs by MTT assay. In kind it is functional, cell-based. The note with it: DU-145, 72 h. Summed up: as §1
The next data set deals with Hs-578T. The data set can be described thus: Antiproliferative activity against human Hs578T cells after 72 hrs by MTT assay. The format is functional, cell-based. Summed up: as §1
For the next data set, the system named is MX1. Description: Antiproliferative activity against human MX1 cells after 72 hrs by MTT assay. The note with it: MX1, 72 h. In kind it is functional, cell-based. The method in brief:
as §1

For the next data set, the system named is MDA-MB-231. The data set can be described thus: Antiproliferative activity against human MDA-MB-231 cells after 72 hrs by MTT assay. In kind it is functional, cell-based. The note with it: MDA-MB-231, 72 h. The method in brief: as §1

On to `O=C1SC(=Cc2c3ccccc3nc3ccccc23)C(=O)N1Cc1ccc(Br)cc1` (mixture of isomers), for which the concentration for half-maximal inhibition (IC50) with V79 [1] was 22.6 µM; in the data set with PBMC, above 52.6 µM; in the data set with SF-295, 7.2 µM; in the data set with HL-60 it was above 52.6 µM; with PC-3 [2], 8.6 µM; in the data set on SW-620, 35.5 µM. The 50% inhibitory concentration (IC50) is above 52.6 µM in the data set on K562; above 52.6 µM with CCRF-CEM; 11.2 µM in the data set with HCT-8; above 52.6 µM with COLO 205; 37.2 µM in the data set with OVCAR-8; 50.7 µM in the data set with UACC-62. The IC50 in the data set on MDA-MB-435 came to 25.9 µM; in the data set with HCT-15, 19.8 µM. Also, the “Ratio IC50” value with V79 [3] was 3.1. Moreover, the Activity entry in data set [4] is “Non-toxic”. In addition, the result with Nucleic Acid [5] and with Nucleic Acid [6] was Active.
As to `Cc1c(C)c2c(c(C)c1O)CCC(C)(COc1ccc(/C=C3/SC(=O)NC3=O)cc1)O2` (stereo unspecified), the IC50 with PC-3 [7] turned out to be 20 µM; in the data set on LNCaP it was 14 µM.
Regarding `COc1cc(NS(C)(=O)=O)ccc1Nc1c2ccccc2nc2ccccc12` [AMSACRINE], the half-inhibitory concentration (IC50) is 5.8 µM in the data set on V79 [1]; 21.7 µM in the data set with PBMC; 0.5 µM in the data set on SF-295; 0.08 µM with HL-60; 3.3 µM in the data set on PC-3 [2]; 0.3 µM with SW-620. The IC50 with HCT-8 stood at 0.3 µM; with DU-145 it was 0.3 µM; in the data set with COLO 205, 1.1 µM; with OVCAR-8, 1.4 µM; with HCT-15, 0.3 µM.
As to `O=C1S/C(=C\c2c3ccccc3nc3ccccc23)C(=O)N1Cc1ccc(Cl)cc1`, the 50% inhibitory concentration (IC50) is 17.9 µM in the data set on V79 [1]; above 58 µM in the data set on PBMC; 5.8 µM with SF-295; above 58 µM in the data set on HL-60; above 58 µM in the data set with Hs-578T; 13 µM with PC-3 [2]. The IC50 in the data set on SW-620 was 20.1 µM; with K562, above 58 µM; in the data set on CCRF-CEM, above 58 µM; with MX1, above 58 µM; in the data set on HCT-8, 8.3 µM; with DU-145 it was 9.5 µM. In addition, the IC50 is 6.3 µM in the data set on COLO 205; above 58 µM in the data set on MDA-MB-231; 5.7 µM with OVCAR-8; 29 µM in the data set with UACC-62; 22.2 µM with MDA-MB-435; 21.5 µM in the data set on HCT-15. For the same molecule, the “Ratio IC50” value in the data set with V79 [3] came to 3.1. For the same molecule, the Activity result in [4] is listed as “Non-toxic”. Further, the result with Nucleic Acid [5] and in the data set on Nucleic Acid [6] was Active.
Consider `Cc1ccc(CN2C(=O)S/C(=C\c3c4ccccc4nc4ccccc34)C2=O)cc1`, for which the IC50 with V79 [1] is 28.5 µM; with PBMC, above 60.9 µM; in the data set with SF-295, 7.8 µM; in the data set with HL-60, above 60.9 µM; in the data set on Hs-578T it was above 60.9 µM; with PC-3 [2], 17.7 µM. The half-maximal inhibitory concentration (IC50) is 26.8 µM with SW-620; above 60.9 µM with K562; above 60.9 µM with CCRF-CEM; above 60.9 µM with MX1; 7.4 µM with HCT-8; above 60.9 µM with DU-145. Further, the IC50 with COLO 205 was 46.4 µM; with MDA-MB-231 it was above 60.9 µM; in the data set on OVCAR-8, 19.7 µM; in the data set with UACC-62, 21.1 µM; in the data set with MDA-MB-435 it was 15.6 µM; in the data set with HCT-15, 29.2 µM. The “Ratio IC50” value in the data set on V79 [3] came out at 3.7. For the same molecule, the Activity result in data set [4] is “Non-toxic”. The result in the data set on Nucleic Acid [5] and with Nucleic Acid [6] was Active.
For `Cc1c(C)c2c(c(C)c1O)CCC(C)(COc1ccc(CC3SC(=O)NC3=O)cc1)O2` (stereo unspecified) [TROGLITAZONE], the half-maximal inhibitory concentration (IC50) with PC-3 [7] came to 30 µM; in the data set with LNCaP it was 22 µM.
For the molecule `O=C1SC(=Cc2c3ccccc3nc3ccccc23)C(=O)N1Cc1ccc(F)cc1` (mixture of isomers), the IC50 is 32.7 µM in the data set with V79 [1]; above 60.3 µM in the data set with PBMC; 5.6 µM in the data set on SF-295; above 60.3 µM in the data set with HL-60; 27.1 µM in the data set with PC-3 [2]; 31.3 µM with SW-620. Besides, the IC50 in the data set with K562 is above 60.3 µM; with CCRF-CEM it was above 60.3 µM; in the data set on HCT-8, 5.6 µM; in the data set on COLO 205, 23 µM; in the data set with OVCAR-8, 9.3 µM; in the data set on UACC-62 it was 9.5 µM. Further, the IC50 with MDA-MB-435 is 14.1 µM; in the data set on HCT-15 it was 58 µM. In the data set on V79 [3], the “Ratio IC50” value is listed as 5.9. The Activity entry in [4] is given as “Non-toxic”. For the same molecule, the outcome with Nucleic Acid [5] and in the data set on Nucleic Acid [6] was Active.
Regarding `CCOC(=O)/C(C#N)=C/c1c2ccccc2nc2ccccc12`, the IC50 in the data set on SF-295 was 54.7 µM; with HL-60, 4.07 µM; in the data set on OVCAR-8 it was 23.3 µM. Moreover, in [4], the Activity entry is listed as “Non-toxic”. In addition, the result in the data set on Nucleic Acid [5] and with Nucleic Acid [6] was Active.
